This is a sample that favours compounds with a hit; in the whole collection about 3.7% have one here.
KCNK3 inh – human KCNK3 channel inhibitors, primary screen, CHO cells, FluxOR thallium flux, B-score; B-score at 10 µM; FluxOR fluorescence; stronger effect = lower value; AID 602410, 2012; Potassium channel subfamily K member 3 (Homo sapiens), O14649; 340,000 compounds, 0.84% hits;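 active = B-score under library mean minus 4 SD, starting fluorescence ratio at most library mean plus 5 SD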;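 note: more negative B-score means stronger inhibition of thallium flux through KCNK3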
Target sequence (O14649 whole entry, looked up): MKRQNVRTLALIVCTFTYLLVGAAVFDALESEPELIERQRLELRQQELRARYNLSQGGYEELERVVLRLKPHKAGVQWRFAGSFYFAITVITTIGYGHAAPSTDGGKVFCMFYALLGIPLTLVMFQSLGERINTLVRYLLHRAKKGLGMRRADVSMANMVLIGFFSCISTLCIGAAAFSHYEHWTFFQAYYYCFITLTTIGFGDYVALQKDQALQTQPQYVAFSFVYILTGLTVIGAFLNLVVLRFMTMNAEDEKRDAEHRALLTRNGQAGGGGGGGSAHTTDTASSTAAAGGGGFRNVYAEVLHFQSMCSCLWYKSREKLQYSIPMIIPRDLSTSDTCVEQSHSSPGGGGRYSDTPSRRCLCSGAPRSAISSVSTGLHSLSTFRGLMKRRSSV
KCNQ1 act – potentiators or activators of KCNQ1 channel, primary screen, cell-based, thallium flux, high-throughput; Potassium voltage-gated channel subfamily KQT member 1 (Homo sapiens), P51787; 310,000 compounds, 0.35% hits; CHO-K1 KCNQ1, thallium flux FluxOR fluorescence; stronger effect = higher value; B-score at 10 µM; AID 2648, 2010;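 active = fluorescence ratio B-score, a plate-corrected score, at least three library SD, with initial intensity B-score within 5 SD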
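assay system = CHO-K1 cells stably expressing KCNQ1 | medium = assay buffer, equal DMSO in all wells | timing = 37 °C overnight plating, 90-min dark dye load, 20-min compound pretreatment | measured by = kinetic FluxOR thallium fluorescence, 10-s 1-Hz baseline, 110-s post-stimulus read | measure = fluorescence change relative to baseline, converted to B score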
KCNK9 inh – KCNK9 potassium channel inhibitors, primary screen, HEK293 cells, thallium flux; Potassium channel subfamily K member 9 (Homo sapiens), Q9NPC2; FluxOR thallium flux fluorescence; stronger effect = lower value; B-score at 10 µM; 310,000 compounds, 1.2% hits; AID 488922, 2010;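 active = ratio B-score over 3 SD below the library mean, with starting fluorescence within 5 SD of its mean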;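 note: negative B-score means less thallium flux so channel inhibition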
KCNQ1 block – inhibitors of human KCNQ1 channel, primary screen, cell-based, thallium flux, high-throughput | Potassium voltage-gated channel subfamily KQT member 1 (Homo sapiens), P51787 | CHO-K1 KCNQ1, FluxOR thallium flux fluorescence; stronger effect = higher value | B-score at 10 µM | 310,000 compounds, 1.3% hits | AID 2642, 2010;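 active = compounds whose thallium flux B-score, printed positive for inhibition, exceeds three library SD while starting fluorescence stays within three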;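 note: channel opened by potassium depolarization with thallium stimulus after 20 min compound exposure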
Kir21 inh – inhibitors of mouse Kir2.1 inward-rectifier potassium channel. Inward rectifier potassium channel 2 (Mus musculus), P35561. HEK293-Kir2.1, FluxOR thallium flux fluorescence; stronger effect = lower value. B-score at 10 µM. 310,000 compounds, 0.85% hits;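 active = fluorescence ratio B-score at or below minus 3 SD of library scores, with starting-brightness B-score within 2 SD, cut at about -4.2 in these data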;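 note: channel flux triggered by added potassium and thallium sulfate stimulus; B-score of peak minus minimum fluorescence over baseline after thallium stimulus; more negative B-score means stronger Kir2.1 block with less thallium influx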
hERG protect – hERG rescue from dofetilide block, primary screen, cell-based, CHO-hERG, FluxOR thallium flux, dofetilide IC70. 310,000 compounds, 0.51% hits. dofetilide IC70 present. Voltage-gated inwardly rectifying potassium channel KCNH2 (Homo sapiens), Q12809. activation (rescue from dofetilide block), less the hit threshold, % at 10 µM;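 active = activation above the mean of controls blocked by dofetilide plus 5 SD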;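 note: thallium influx through hERG after potassium depolarization seen as dye fluorescence rise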
The depositor's hits bear a star.

`COc1ccc(NC(=O)CSCC(=O)N(C)CC(=O)Nc2ccc(Cl)c(C(F)(F)F)c2)cc1` gave KCNK3 inh inactive, KCNQ1 act inactive, KCNK9 inh inactive, KCNQ1 block inactive, Kir21 inh -1.2 and hERG protect -14.
Screening S=c1[nH]nc(-c2cccc(Cl)c2)n1CCN1CCCCC1 returned KCNK3 inh inactive, KCNQ1 act inactive, KCNK9 inh inactive, KCNQ1 block inactive, Kir21 inh 0.33 and hERG protect -7.
Cn1c(-c2cccc(Br)c2)cnc1NCc1ccccc1O was read as KCNK3 inh inactive, KCNQ1 act inactive, KCNK9 inh inactive, KCNQ1 block inactive, Kir21 inh -6.2* and hERG protect -14.
For Cn1cnc(S(=O)(=O)N2CCN(c3cccc(C(F)(F)F)c3)CC2)c1 the results were KCNK3 inh inactive, KCNQ1 act inactive, KCNK9 inh inactive, KCNQ1 block inactive, Kir21 inh 1.3 and hERG protect -6.
For Cc1csc(SCC(=O)Nc2ccc(C)c(F)c2)n1 the results were KCNK3 inh inactive.
COc1ccc(N2CCN(C3CCCN(C(=O)c4cccc(C)n4)C3)CC2)cc1 (centres undefined) was read as KCNK3 inh inactive, KCNQ1 act inactive, KCNK9 inh inactive, KCNQ1 block inactive, Kir21 inh 1.9 and hERG protect -6.
CCN1C(=NCCc2cccs2)N[C@@H](c2cccs2)C(C(=O)OC)=C1C was read as KCNK3 inh inactive, KCNQ1 act inactive, KCNK9 inh inactive, KCNQ1 block inactive, Kir21 inh -6* and hERG protect -13.
Cc1[nH]c2ccccc2c1SCC(=O)N1CCCc2ccccc21 was read as KCNK3 inh inactive, KCNQ1 act inactive, KCNK9 inh inactive, KCNQ1 block 6*, Kir21 inh -7.8* and hERG protect -24.
CCC/C=C(\CCC)C(NC(=O)OCC(C)C)c1ccc(C(=O)OC)cc1 (centres undefined) was read as KCNK3 inh inactive, KCNQ1 act inactive, KCNK9 inh inactive, KCNQ1 block 9*, Kir21 inh 1.1 and hERG protect -8.
`CC(=O)Nc1ccc(S(=O)(=O)N2CCCc3ccccc32)cc1` gave KCNK3 inh inactive, KCNQ1 act inactive, KCNK9 inh inactive, KCNQ1 block inactive, Kir21 inh -0.83 and hERG protect -12.
CCCN(Cc1ccccc1)C(=S)Nc1ccc(F)cc1 was read as KCNK3 inh inactive, KCNQ1 act inactive, KCNK9 inh inactive, KCNQ1 block inactive, Kir21 inh -0.02 and hERG protect -14.
For C=C(C)C(=O)OCC(O)COc1ccc(C(C)(C)c2ccc(OCC(O)COC(=O)C(=C)C)cc2)cc1 (centres undefined) the results were KCNK3 inh -12*, KCNQ1 act inactive, KCNK9 inh inactive, KCNQ1 block 9*, Kir21 inh 0.17 and hERG protect -19.
O=C(Nc1cccc(Cl)c1)Nc1nc(-c2ccc(Cl)cc2)cs1 was read as KCNK3 inh inactive, KCNQ1 act inactive, KCNK9 inh inactive, KCNQ1 block 8*, Kir21 inh -1.2 and hERG protect -8.
For CC1(c2ccccc2)NC(=O)N(CC(=O)N2CCN(S(=O)(=O)c3cccc(C(F)(F)F)c3)CC2)C1=O (centres undefined) the results were KCNK3 inh inactive.
O=C(CNC(=O)c1ccc(Br)o1)NNC(=O)c1ccccc1F was read as KCNK3 inh inactive, KCNQ1 act inactive, KCNK9 inh inactive, KCNQ1 block inactive, Kir21 inh 0.29 and hERG protect -6.
`O=[N+]([O-])c1cc(Cl)ccc1N1CCCC1` gave KCNK3 inh inactive, KCNQ1 act inactive, KCNK9 inh inactive, KCNQ1 block inactive, Kir21 inh 1.7 and hERG protect -8.
